From ChEMBL document CHEMBL1146772, “Design, synthesis, and structure-activity relationship of new isobenzofuranone ligands of protein kinase C” (Bioorg Med Chem Lett, 2004)

Key:
[1] = biological target: T1, Protein kinase C alpha type (Homo sapiens, UniProt P17252); assay: Displacement of [3H]PDBu from PKC alpha at 100 uM; range 40 to 60
Outline: (§1)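 Competitive [3H]PDBu binding to recombinant human PKCα (Sf9-expressed), 4.3-4.8 nM, in 50 mM Tris-HCl pH 7.5 containing 4 mM CaCl2, 100 µg/mL sonicated phosphatidylserine, 4 mg/mL BSA and 10 nM [3H]PDBu. Incubation 2 h at 0 °C, then filtration on PEI-treated glass-fiber filters and scintillation counting. 10 µM TPA defined background/nonspecific binding. Ki derived using [3H]PDBu Kd 0.19 nM (Scatchard).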

[2] = biological target: T1, Protein kinase C alpha type; assay: Binding affinity for protein kinase C alpha
[3] = biological target: T1, Protein kinase C alpha type; assay: Displacement of [3H]PDBu from PKC alpha at 100 uM; range 60 to 80; outline: as §1
[4] = biological target: T1, Protein kinase C alpha type; assay: Displacement of [3H]PDBu from PKC alpha at 100 uM; range 0 to 20; outline: as §1
[5] = biological target: T1, Protein kinase C alpha type; assay: Displacement of [3H]PDBu from PKC alpha at 100 uM; range 20 to 40; outline: as §1
[6] = biological target: T1, Protein kinase C alpha type; assay: Displacement of [3H]PDBu from PKC alpha at 100 uM.; outline: as §1

| Ki [2] [nM] | SMILES | other results |
| --- | --- | --- |
| 122 | CCCCCCCCCCOc1cccc2c1C(=O)O[C@]2(CO)COC(C)=O | inhibition [1]: 59% |
| 540 | CCCCCCCCCCCCOc1cccc2c1C(=O)O[C@]2(CO)COC(C)=O | inhibition [3]: 75% |
| 540 | CC(=O)OC[C@@]1(CO)OC(=O)c2c(OCc3ccccc3)cccc21 | inhibition [4]: 9% |
| 122 | CCCCCCCCCCOc1cccc2c1C(=O)O[C@@]2(CO)COC(C)=O | inhibition [5]: 21% |
| 540 | CCCCCCCCCCCCOc1cccc2c1C(=O)O[C@@]2(CO)COC(C)=O | inhibition [5]: 35% |
| 122 | C=CCOC(=O)Oc1cccc2c1C(=O)O[C@]2(CO)COC(C)=O | inhibition [6]: 0% |
| 122 | CCCCCCCCCCCCOc1cccc2c1C(=O)O[C@@]2(CO)COC(=O)C(C)(C)C | – |
